pIC50, pKi: −log10 of the molar value.
Tests used:
[1] = target: T1, Cathepsin K (Homo sapiens, UniProt P43235); assay: Inhibition of Human cathepsin K
T1 sequence (P43235 whole entry): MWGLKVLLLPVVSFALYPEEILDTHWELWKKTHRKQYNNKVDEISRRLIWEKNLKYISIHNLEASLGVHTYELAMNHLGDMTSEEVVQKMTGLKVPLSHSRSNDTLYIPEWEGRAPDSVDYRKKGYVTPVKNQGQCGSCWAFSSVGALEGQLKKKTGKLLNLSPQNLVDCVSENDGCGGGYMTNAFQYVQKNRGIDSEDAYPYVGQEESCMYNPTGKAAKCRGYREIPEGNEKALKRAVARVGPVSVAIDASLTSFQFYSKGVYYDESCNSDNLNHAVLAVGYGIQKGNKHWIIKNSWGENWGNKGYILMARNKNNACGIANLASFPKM

[2] = target: Cathepsin B (Homo sapiens, UniProt P07858); assay: Inhibitory activity against Human cathepsin B
[3] = target: Cathepsin S (Homo sapiens, UniProt P25774); assay: Inhibitory activity against Human cathepsin S
[4] = half life period in male Sprague-Dawley rat; assay type: ADME, organism-based; settings: in vivo
How it was run: (§1)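 Crossover in rats over 2 study days, 2 days apart: 30-min IV infusion on day 1, oral bolus gavage in the same animals on day 2. Blood taken from lateral tail vein, plasma by centrifugation, drug quantified by LC/MS/MS (LLOQ 5–10 ng/mL). PK parameters from plasma concentration–time data by standard analysis.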

[5] = Bioavailability in rat (Sprague-Dawley) (male); assay type: ADME, organism-based; settings: in vivo; how it was run: as §1
[6] = target: Procathepsin L (Homo sapiens, UniProt P07711); assay: Inhibitory activity against Human cathepsin L
[7] = Volume of distribution in male Sprague-Dawley rat; assay type: ADME, organism-based; settings: in vivo, read-out: Vdss; how it was run: as §1
[8] = plasma clearance in male Sprague-Dawley rat; assay type: ADME, organism-based; how it was run: as §1
[9] = target: T1, Cathepsin K; assay: In vitro IC50 value was measured using in situ cytochem assay.
[10] = target: T2, Cathepsin K (Rattus norvegicus, UniProt O35186); assay: Inhibitory activity against Rat cathepsin K
T2 sequence (O35186 whole entry): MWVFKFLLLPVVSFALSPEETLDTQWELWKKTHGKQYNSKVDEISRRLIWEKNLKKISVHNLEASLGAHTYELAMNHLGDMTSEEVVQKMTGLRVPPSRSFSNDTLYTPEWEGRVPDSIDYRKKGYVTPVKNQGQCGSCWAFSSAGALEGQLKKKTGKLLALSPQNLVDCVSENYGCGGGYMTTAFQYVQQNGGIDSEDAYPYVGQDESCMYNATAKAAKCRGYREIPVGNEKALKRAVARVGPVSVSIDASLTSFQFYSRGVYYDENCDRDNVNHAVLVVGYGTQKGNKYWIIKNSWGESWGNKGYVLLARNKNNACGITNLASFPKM

[11] = volume distribution in male Sprague-Dawley rat; assay type: ADME, organism-based; settings: in vivo, read-out: Vdss; how it was run: as §1

Chain of Cathepsin S (P25774 whole entry): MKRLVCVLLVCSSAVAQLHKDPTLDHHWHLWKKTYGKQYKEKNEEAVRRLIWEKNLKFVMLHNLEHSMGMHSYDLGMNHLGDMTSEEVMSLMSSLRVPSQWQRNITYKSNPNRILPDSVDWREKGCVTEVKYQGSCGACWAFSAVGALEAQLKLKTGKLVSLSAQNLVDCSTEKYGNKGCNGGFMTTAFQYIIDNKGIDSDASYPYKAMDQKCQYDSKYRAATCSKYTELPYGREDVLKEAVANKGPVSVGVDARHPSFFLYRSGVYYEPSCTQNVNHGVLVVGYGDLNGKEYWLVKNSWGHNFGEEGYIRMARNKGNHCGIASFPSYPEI
Chain of Procathepsin L (P07711 whole entry): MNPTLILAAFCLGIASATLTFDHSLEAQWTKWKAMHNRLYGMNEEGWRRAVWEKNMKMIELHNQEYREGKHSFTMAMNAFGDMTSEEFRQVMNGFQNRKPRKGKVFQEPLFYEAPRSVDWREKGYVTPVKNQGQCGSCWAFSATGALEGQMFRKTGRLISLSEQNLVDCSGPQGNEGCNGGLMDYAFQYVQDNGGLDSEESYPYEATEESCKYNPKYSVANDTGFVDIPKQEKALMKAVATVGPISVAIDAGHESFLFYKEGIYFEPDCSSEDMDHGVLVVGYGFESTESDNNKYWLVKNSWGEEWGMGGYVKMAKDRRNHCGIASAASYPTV

Row | SMILES | pKi [1] | pKi [2] | pKi [3] | half-life [4] [min] | bioavailability [5] [%] | clearance [8] [mL/min/kg] | other results
1 | CC(C)C[C@H](NC(=O)OCc1ccccc1)C(=O)NCC(=O)CNC(=O)[C@H](CC(C)C)NC(=O)OCc1ccccc1 |  |  | 6.05 |  |  |  | 
2 | CC(C)C[C@H](NC(=O)OCc1ccccc1)C(=O)N[C@@H]1CCCN(C(=O)[C@H](CC(C)C)NC(=O)OCc2ccccc2)CC1=O | 7.82 |  | 7.01 |  |  |  | pKi [6]: 6.54
3 | CC(C)C[C@H](NC(=O)c1cc2ccccc2o1)C(=O)N[C@H]1CCCN(S(=O)(=O)c2ccccn2)CC1=O |  | 6.30 |  | 29.8 | 42.1 | 49.2 | pKi [6]: 8.66; Vd [7]: 1.86 L/kg; pKi [10]: 7.22
4 | CC(C)C[C@H](NC(=O)c1cc2ccccc2o1)C(=O)NC1CCCN(S(=O)(=O)c2ccccn2)CC1O (stereo partly drawn) | < 6.00 |  |  |  |  |  | 
5 | CC(C)C[C@H](NC(=O)OCc1ccccc1)C(=O)N1CCCC(NC(=O)[C@@H](CC(C)C)NC(=O)OCc2ccccc2)C(=O)C1 (stereo partly drawn) | 7.52 |  |  |  |  |  | 
6 | CC(C)C[C@H](NC(=O)c1cc2ccccc2o1)C(=O)N[C@@H]1CCCN(S(=O)(=O)c2ccccn2)CC1=O |  |  |  | 33.2 | 9.7 | 51.9 | Vd [11]: 1.64 L/kg
7 | CC(C)C[C@H](NC(=O)c1cc2ccccc2o1)C(=O)N[C@@H](C)C(=O)CN(C)S(=O)(=O)c1ccccn1 | 6.17 |  |  | 21.5 | 2.5 | 44.6 | Vd [11]: 1.15 L/kg
8 | CC(C)C[C@H](NC(=O)c1cc2cc(OCCN3CCOCC3)ccc2o1)C(=O)NC1CCCN(C(=O)Cc2cccc(-c3ccccn3)c2)CC1O (stereo partly drawn) | 7.27 |  |  |  |  |  | 

Further compounds by rising pKi [1], results first:

Row | pKi [1] | pKi [2] | pKi [3] | half-life [4] [min] | bioavailability [5] [%] | clearance [8] [mL/min/kg] | SMILES | other results
9 | 8.12 | 7.23 | 7.70 | 33.2 | 3.2 | 32.5 | CC(C)C[C@H](NC(=O)c1cc2ccccc2o1)C(=O)N[C@@H](C)C(=O)CNS(=O)(=O)c1ccccn1 | Vd [7]: 0.71 L/kg
10 | 8.33 |  |  |  |  |  | CC(C)C[C@H](NC(=O)c1cc2cc(OCCN3CCOCC3)ccc2o1)C(=O)N[C@@H]1CCCN(C(=O)Cc2cccc(-c3ccccn3)c2)CC1=O | 
11 | 8.59 | 6.36 |  |  |  |  | CC(C)C[C@H](NC(=O)OCc1ccccc1)C(=O)N1CCC(NC(=O)[C@@H](CC(C)C)NC(=O)OCc2ccccc2)C(=O)C1 (stereo partly drawn) | 
12 | 8.64 | < 6.00 |  |  |  |  | CC(C)C[C@H](NC(=O)OCc1ccccc1)C(=O)N1CC(=O)C(NC(=O)[C@@H](CC(C)C)NC(=O)OCc2ccccc2)C1 (stereo partly drawn) | 
13 | 8.70 |  | 7.59 |  |  |  | CC(C)C[C@H](NC(=O)OCc1ccccc1)C(=O)NC1CCCN(C(=O)[C@H](CC(C)C)NC(=O)OCc2ccccc2)CC1=O (stereo partly drawn) | pKi [6]: 7.33
14 | 8.80 |  |  | 27 | 3.3 | 33.1 | CC(C)C[C@H](NC(=O)c1cc2ccccc2o1)C(=O)NCC(=O)CNS(=O)(=O)c1ccccn1 | Vd [11]: 0.65 L/kg
15 | 11.32 | 7.00 | 7.85 | 338 | 2.1 | 39.7 | CC(C)C[C@H](NC(=O)c1cc2cc(OCCN3CCOCC3)ccc2o1)C(=O)N[C@H]1CCCN(C(=O)Cc2cccc(-c3ccccn3)c2)CC1=O | pKi [6]: 9.31; Vd [7]: 1.29 L/kg; pIC50 [9]: 7.52; pKi [10]: 8.32
